Assay [1] addresses T1, Transient receptor potential cation channel subfamily V member 1 (Homo sapiens, UniProt Q8NER1). In words: Agonist activity at recombinant human TRPV1 expressed in CHO cells assessed as increase in calcium uptake incubated for 5 mins in presence of 45Ca2+ and capsaicin by liquid scintillation counter. Type of assay: cell-based.
The next assay deals with Mu-type opioid receptor (Homo sapiens, UniProt P35372). In words: Displacement of [3H]-DAMGO from full length human MOR expressed in chem5 cells incubated for 60 mins by liquid scintillation counter. Type of assay: cell-based. (Loss of bound radioactivity is the signal in a displacement assay; it reports binding, not function.)
Assay [2] has as its target T1, Transient receptor potential cation channel subfamily V member 1. In words: Displacement of [3H]RTX from recombinant human TRPV1 expressed in CHO cells incubated for 60 mins by liquid scintillation counter. Type of assay: cell-based. The method, boiled down: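 Pellets from human TRPV1 CHO cells (Tet-Off, induced 48 h) in DPBS with Ca2+/Mg2+ and BSA 0.25 mg/mL. Incubated with [3H]RTX 100 pM and varied competitor, 60 min at 37 °C. Nonspecific binding defined with unlabelled RTX 100 nM. Chilled, glycoprotein added, membranes pelleted by centrifugation, scintillation counted. Ki from Hill equation fit. Mean of ≥3 experiments.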

Assay [3] has as its system Mus musculus. The assay is described as follows: Antinociceptive activity in ip dosed ICR mouse assessed as reduction in pain response of paw licking and biting pretreated for 30 mins followed by formalin treatment and measures after 0 to 5 mins by formalin test. Type of assay: functional. The method, boiled down: (§1)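 Male ICR mice, 20-25 g, 6-8 per group. Compound i.p. 30 min before 20 μL of 2% formalin in 0.9% saline into dorsal right hindpaw. Licking and biting time summed per 5 min block over 30 min. Early phase 0-5 min, late phase 20-30 min. ED50 derived from dose-response.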

For assay [4], the system named is Mus musculus. The assay is described as follows: Antinociceptive activity in ICR mouse assessed as reduction in capsaicin-induced paw licking at 20 mg/kg, ip pretreated for 30 mins followed by capsaicin treatment and measured for 5 mins relative to control. Type of assay: functional. The method, boiled down: (§2)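 Male ICR mice, 20-25 g, 3-4 per group. Pretreated i.p. with compound or vehicle 30 min before intraplantar capsaicin 3 μg/paw in 10 μL into right hind paw. Licking time recorded for 5 min and expressed as % inhibition versus vehicle. Mean ± SEM.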

In assay [5] the test system is Mus musculus. The assay is described as follows: Antinociceptive activity in ICR mouse assessed as reduction in paw licking time at 30 mg/kg, ip pretreated with 10 mg/kg, ip mu opioid receptor antagonist, naloxone 15 mins prior to compound treatment and 30 mins later treated with formalin and measured after 20 to 30 mins by formalin test relative to control. Type of assay: functional. The method, boiled down:
(§3)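 Male ICR mice, 20-25 g, 3-4 per group. Naloxone 10 mg/kg i.p. given 15 min before test article or vehicle i.p. Formalin paw test 30 min later: 20 μL of 2% formalin into right hindpaw. Licking scored at 0-5 min and 20-30 min and compared with vehicle. Mean ± SEM.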

Assay [6] relates to Mus musculus. In words: Antinociceptive activity in ICR mouse assessed as reduction in paw licking time at 30 mg/kg, ip pretreated with 10 mg/kg, ip mu opioid receptor antagonist, naloxone 15 mins prior to compound treatment and 30 mins later treated with formalin and measured after 0 to 5 mins by formalin test relative to control. Type of assay: functional. The method, boiled down:
as §3

For assay [7], the system named is Mus musculus. In words: Antinociceptive activity in ICR mouse assessed as reduction in capsaicin-induced paw licking at 40 mg/kg, ip pretreated for 30 mins followed by capsaicin treatment and measured for 5 mins relative to control. Type of assay: functional. The method, boiled down:
as §2

Assay [8] deals with Mus musculus. The assay is described as follows: Antinociceptive activity in ip dosed ICR mouse assessed as reduction in capsaicin-induced paw licking pretreated for 30 mins followed by capsaicin treatment and measured for 5 mins. Type of assay: functional, organism-based. The method, boiled down:
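Male ICR mice, 20-25 g, in groups of 3-4. Compound or vehicle given i.p. 30 min before intraplantar capsaicin (3 μg/paw in 10 μl) into the right hind paw. Time spent licking the injected paw is recorded over 5 min. Results are given as mean ± SEM and compared with vehicle.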

The subject of assay [9] is Mus musculus. The assay is described as follows: Antinociceptive activity in ICR mouse assessed as reduction of pain behaviour at 40 mg/kg, ip pretreated for 30 mins followed by formalin treatment and measured after 20 to 30 mins by formalin test. Type of assay: functional, organism-based. The method, boiled down:
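Male ICR mice, 20-25 g, in groups of 6-8. Compound given i.p. 30 min before 20 μL of 2% formalin in 0.9% saline injected into the dorsal right hindpaw. Licking and biting time is summed in 5-min blocks over 30 min. Late phase is 20-30 min after injection.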

The test system of assay [10] is Mus musculus. The assay is described as follows: Antinociceptive activity in ICR mouse assessed as reduction in paw licking time at 30 mg/kg, ip pretreated for 30 mins followed by formalin treatment and measures after 0 to 5 mins by formalin test relative to control. Type of assay: functional. The method, boiled down: (§4)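 Male ICR mice, 20-25 g. Compound i.p. 30 min before 20 μL of 2% formalin in 0.9% saline into dorsal right hindpaw. Licking time scored at 0-5 min (early) and 20-30 min (late) and expressed as % decrease versus vehicle. n = 3-4, mean ± SEM.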

The test system of assay [11] is Mus musculus. The assay is described as follows: Antinociceptive activity in ip dosed ICR mouse assessed as reduction in pain response of paw licking and biting pretreated for 30 mins followed by formalin treatment and measures after 20 to 30 mins by formalin test. Type of assay: functional. The method, boiled down: as §1
The test system of assay [12] is Mus musculus. In words: Antinociceptive activity in ICR mouse assessed as reduction in paw licking time at 30 mg/kg, ip pretreated for 30 mins followed by formalin treatment and measures after 20 to 30 mins by formalin test relative to control. Type of assay: functional. The method, boiled down: as §4
In assay [13] the target is T1, Transient receptor potential cation channel subfamily V member 1. The assay is described as follows: Antagonist activity at recombinant human TRPV1 expressed in CHO cells assessed as as inhibition of capsaicin-induced calcium uptake incubated for 5 mins in presence of 45Ca2+ by liquid scintillation counter. Type of assay: cell-based. The method, boiled down: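 CHO cells stably expressing human TRPV1 (Tet-Off) induced 48 h in tetracycline-free medium. Uptake run in DMEM with BSA 0.25 mg/mL and 45Ca2+ 37 kBq/mL, with capsaicin 30 nM plus increasing test concentrations, 5 min at 37 °C. Cells washed, lysed in RIPA, counted. Four wells per point, Hill fit. ID50 converted to Ki by Cheng-Prusoff. Mean of ≥3 experiments.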

The values below come from ChEMBL document CHEMBL4406835, “Discovery of dual-acting opioid ligand and TRPV1 antagonists as novel therapeutic agents for pain” (Eur J Med Chem, 2019).

Calls of active or inactive are those of the source. The rule behind the calls is not given here.

Sequence of Mu-type opioid receptor (P35372 whole entry): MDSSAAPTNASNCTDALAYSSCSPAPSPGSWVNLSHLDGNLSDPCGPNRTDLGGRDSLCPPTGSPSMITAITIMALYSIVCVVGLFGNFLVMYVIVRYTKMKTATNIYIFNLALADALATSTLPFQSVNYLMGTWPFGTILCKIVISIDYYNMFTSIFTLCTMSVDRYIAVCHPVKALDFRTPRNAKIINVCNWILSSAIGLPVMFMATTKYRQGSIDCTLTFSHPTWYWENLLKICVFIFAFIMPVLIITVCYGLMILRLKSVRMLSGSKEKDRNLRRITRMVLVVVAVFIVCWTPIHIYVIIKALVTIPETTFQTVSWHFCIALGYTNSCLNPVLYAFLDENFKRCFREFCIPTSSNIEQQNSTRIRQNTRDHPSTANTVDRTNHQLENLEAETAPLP
T1 sequence (Q8NER1 whole entry): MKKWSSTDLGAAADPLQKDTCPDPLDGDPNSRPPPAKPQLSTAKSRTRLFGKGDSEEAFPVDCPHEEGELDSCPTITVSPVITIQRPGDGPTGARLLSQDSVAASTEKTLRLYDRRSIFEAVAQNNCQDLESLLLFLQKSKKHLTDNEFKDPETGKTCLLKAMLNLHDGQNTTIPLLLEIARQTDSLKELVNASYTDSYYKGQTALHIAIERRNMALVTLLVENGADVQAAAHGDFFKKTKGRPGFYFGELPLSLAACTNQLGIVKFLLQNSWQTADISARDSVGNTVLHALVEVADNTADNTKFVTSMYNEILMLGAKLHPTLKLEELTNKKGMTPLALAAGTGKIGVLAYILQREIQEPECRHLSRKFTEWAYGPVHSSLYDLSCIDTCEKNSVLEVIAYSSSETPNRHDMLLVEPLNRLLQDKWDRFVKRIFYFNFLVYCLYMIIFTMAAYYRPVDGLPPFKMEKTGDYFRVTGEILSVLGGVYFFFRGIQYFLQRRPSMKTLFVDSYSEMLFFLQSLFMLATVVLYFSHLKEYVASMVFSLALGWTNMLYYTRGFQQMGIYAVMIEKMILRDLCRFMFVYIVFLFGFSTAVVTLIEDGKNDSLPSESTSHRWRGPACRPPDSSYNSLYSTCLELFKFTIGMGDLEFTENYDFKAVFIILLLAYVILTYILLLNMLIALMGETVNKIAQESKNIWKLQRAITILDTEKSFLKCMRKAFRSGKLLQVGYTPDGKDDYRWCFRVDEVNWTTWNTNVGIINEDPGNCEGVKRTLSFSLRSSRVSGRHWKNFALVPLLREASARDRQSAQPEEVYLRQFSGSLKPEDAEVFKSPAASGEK

As a reminder, the EC50 is the concentration giving half of the maximal effect. In general, Ki refers to a measure of affinity in units of concentration, obtained from inhibition or displacement. Take `CN(C)C1(Cc2ccccc2)CCN(c2cc(C(F)(F)F)ccc2CNC(=O)Nc2ccc(CO)c(F)c2)CC1`: the EC50 result in assay [1] (cho) is reported as “Not Active”. In addition, the Ki at Mu-type opioid receptor worked out at 240 nM; in [2], 27.9 nM.

A word on the ED50: it is the dose at which the effect has come halfway, by size or by number of responders. One may read the inhibition in vivo as the relative decrease from the control value, in per cent. Take `CN(C)C1(Cc2ccccc2)CCN(c2cc(C(F)(F)F)ccc2CNC(=O)Nc2cccc3ncccc23)CC1`: in assay [1] (cho), the EC50 result is listed as “Not Active”. In addition, the Activity entry in the assay with Mus musculus [3] and in the assay on Mus musculus [11] was “Dose-dependent effect” in each case. The ED50 in the assay with Mus musculus [3] stood at 23.9 mg/kg; in the assay on Mus musculus [11] it was 10.5 mg/kg. Moreover, the inhibition in vivo at 20 mg/kg with Mus musculus [4] came out at 64.8%. Further, the Ki came to 29 nM at Mu-type opioid receptor and 10.8 nM in assay [2]. The results for the “inhibition (INH)” value with Mus musculus [5] and in the assay on Mus musculus [6] were 47.9% and 5.7%, respectively. Besides, in the assay on Mus musculus [7], the inhibition in vivo at 40 mg/kg worked out at 89.6%. In addition, in the assay on Mus musculus [8], the inhibition result was “Dose-dependent effect”. Also, the inhibition result with Mus musculus [9] is “Active”. In addition, the inhibition in vivo at 30 mg/kg in the assay on Mus musculus [10] is 52.5%; in the assay with Mus musculus [12] it was 90.2%.

`CN(C)C1(Cc2ccccc2)CCN(c2cc(C(F)(F)F)ccc2CNC(=O)Nc2cccc3c(=O)[nH]ccc23)CC1`: in [1] (read-out: EC50), the EC50 is 43.7 nM. Besides, the Ki was 105 nM at Mu-type opioid receptor, “Not Active” in assay [13] and 111 nM in [2].

In the case of `CN(C)C1(Cc2ccccc2)CCN(c2cc(C(F)(F)F)ccc2CNC(=O)Nc2ccc3ccncc3c2)CC1`, the EC50 entry in assay [1] (cho) was “Not Active”. The Ki on Mu-type opioid receptor is 177 nM; in [2], 7.33 nM.

Regarding `CN(C)C1(Cc2ccccc2)CCN(c2cc(C(F)(F)F)ccc2CNC(=O)Nc2cccc3ccncc23)CC1`, in assay [1] (cho), the EC50 result was “Not Active”. The Ki is 205 nM at Mu-type opioid receptor and 12.3 nM in [2].

`CC(C(=O)NCc1ccc(C(F)(F)F)cc1N1CCC(Cc2ccccc2)(N(C)C)CC1)c1ccc(NS(C)(=O)=O)c(F)c1` (configuration not stated): in [1] (cho), the EC50 entry is listed as “Not Active”. Further, the Ki amounted to 428 nM at Mu-type opioid receptor and 3.79 nM in assay [2].

As for `CN(C)C1(Cc2ccccc2)CCN(c2cc(C(F)(F)F)ccc2CNC(=O)Nc2cccc3[nH]c(=O)ccc23)CC1`, the EC50 entry in [1] (cho) is reported as “Not Active”. Further, the results for the Ki (on Mu-type opioid receptor; in [2]) were 240 nM and 1.67 nM, respectively.

For `CN(C)C1(Cc2ccccc2)CCN(c2cc(C(F)(F)F)ccc2CNC(=O)Nc2cccc3c2CC(O)CC3)CC1` (configuration not stated), the EC50 entry in assay [1] (cho) is listed as “Not Active”. Besides, the Ki on Mu-type opioid receptor was 261 nM; in assay [2] it was 0.95 nM.

Regarding `CN(C)C1(Cc2ccccc2)CCN(c2cc(C(F)(F)F)ccc2CNC(=O)Nc2ccc(NS(C)(=O)=O)c(F)c2)CC1`, the EC50 entry in [1] (cho) is “Not Active”. The Ki worked out at 368 nM on Mu-type opioid receptor and 1160 nM in [2]. Moreover, the inhibition result in assay [13] is “Active”.

As to `CN(C)C1(Cc2ccccc2)CCN(c2cc(C(F)(F)F)ccc2CNC(=O)Nc2cccc3ccc(O)cc23)CC1`, the EC50 result in assay [1] (cho) is “Not Active”. Further, the Ki on Mu-type opioid receptor turned out to be 137 nM; in assay [2], 0.46 nM.

In the case of `CN(C)C1(Cc2ccccc2)CCN(c2cc(C(F)(F)F)ccc2CNC(=O)Nc2ccc3cnccc3c2)CC1`, the EC50 result in assay [1] (cho) is on record as “Not Active”. The Ki was 17 nM on Mu-type opioid receptor and 62 nM in assay [2].

Regarding `CN(C)C1(Cc2ccccc2)CCN(c2cc(C(F)(F)F)ccc2CNC(=O)Nc2ccc3cccnc3c2)CC1`, in assay [1] (cho), the EC50 entry is recorded as “Not Active”. Also, the figures for the Ki (on Mu-type opioid receptor; in [2]) were 166 nM and 14.1 nM, respectively.

As for `CN(C)C1(Cc2ccccc2)CCN(c2cc(C(F)(F)F)ccc2CNC(=O)Nc2cccc3cnccc23)CC1`, in assay [1] (cho), the EC50 result is reported as “Not Active”. Also, the Ki turned out to be 507 nM on Mu-type opioid receptor and 0.67 nM in assay [2].

Take `CN(C)C1(Cc2ccccc2)CCN(c2cc(C(F)(F)F)ccc2CNC(=O)NCc2ccc(NS(C)(=O)=O)c(F)c2)CC1`: the EC50 result in [1] (cho) is “Not Active”. For the same molecule, the Ki on Mu-type opioid receptor was determined as 76.2 nM; in assay [2] it was 266 nM.

On to `CC1CCN(c2nc(C(F)(F)F)ccc2CNC(=O)[C@@H](C)c2ccc(NS(C)(=O)=O)c(F)c2)CC1` (racemic), for which the EC50 entry in assay [1] (cho) is reported as “Not Active”. In [2], the Ki is 7.9 nM.

`CN(C)C1(Cc2ccccc2)CCN(c2cc(C(F)(F)F)ccc2CNC(=O)Nc2ccc(CNS(N)(=O)=O)c(F)c2)CC1`: the EC50 entry in [1] (cho) was “Not Active”. Also, the inhibitory constant (Ki) at Mu-type opioid receptor worked out at 72.4 nM; in assay [2], 15.3 nM.

As for `CN(C)C1(Cc2ccccc2)CCN(c2cc(C(F)(F)F)ccc2CNC(=O)Nc2ccc(CNS(C)(=O)=O)c(F)c2)CC1`, in assay [1] (cho), the EC50 result is “Not Active”. Besides, the Ki at Mu-type opioid receptor amounted to 322 nM; in [2], 16.4 nM.

Consider `CN(C)C1(Cc2ccccc2)CCN(c2cc(C(F)(F)F)ccc2CNC(=O)Nc2ccc3c(c2)OCC3)CC1`, for which, in assay [1] (cho), the EC50 entry was “Not Active”. The results for the Ki (at Mu-type opioid receptor; in assay [2]) were 225 nM and 41.4 nM, respectively.
